Values joined by “and” are separate entries in the source; they are usually repeats but may differ in a detail not shown here. Equal values may be shown once.
Columns and labels:
[1] = tested on: Mus musculus; assay: Tested for change in body weight from onset to termination at dose of 5 mg/kg; assay type: functional
In short: (§1)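 Female CD-1 mice inoculated ip with 0.1 mL of 10^7 Sarcoma 180 ascites cells/mL. Drug in 0.9% NaCl with 5% ethanol and Tween 80, serially diluted in saline, given ip once daily for 6 days starting 24 h after implantation. Dose based on mean starting weight. Controls received saline. Weight change recorded from day 0 to day 7, as % change.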

[2] = tested on: Mus musculus; assay: Tested for mean survival time treated animal not surviving 50 days as a percentage at dose of 1.25 mg/kg; assay type: functional
In short: (§2)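 Female CD-1 mice, Sarcoma 180 ascites, 0.1 mL of 10^7 cells/mL given ip. Drug in 0.9% NaCl, 5% ethanol, Tween 80, serially diluted with saline. Dosed ip at 0.5 mL daily for 6 days from 24 h post-implant; daily dose based on starting mean weight. T/C is the mean survival of treated mice dying before 50 days vs controls. Survivors are those alive ≥50 days out of those treated.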

[3] = tested on: Mus musculus; assay: Tested for mean survival time treated animal not surviving 50 days as a percentage at dose of 10 mg/kg; assay type: functional; in short: as §2
[4] = tested on: Mus musculus; assay: Tested for mean survival time treated animal not surviving 50 days as a percentage at dose of 15 mg/kg; assay type: functional; in short: as §2
[5] = tested on: Mus musculus; assay: Tested for mean survival time treated animal not surviving 50 days as a percentage at dose of 2.5 mg/kg; assay type: functional; in short: as §2
[6] = tested on: Mus musculus; assay: Tested for mean survival time treated animal not surviving 50 days as a percentage at dose of 20 mg/kg; assay type: functional; in short: as §2
[7] = tested on: Mus musculus; assay: Tested for mean survival time treated animal not surviving 50 days as a percentage at dose of 5 mg/kg; assay type: functional; in short: as §2
[8] = tested on: Mus musculus; assay: Tested for change in body weight from onset to termination at dose of 1.25 mg/kg; assay type: functional; in short: as §1
[9] = tested on: Mus musculus; assay: Tested for change in body weight from onset to termination at dose of 10 mg/kg; assay type: functional; in short: as §1
[10] = tested on: Mus musculus; assay: Tested for change in body weight from onset to termination at dose of 15 mg/kg; assay type: functional; in short: as §1
[11] = tested on: Mus musculus; assay: Tested for change in body weight from onset to termination at dose of 2.5 mg/kg; assay type: functional; in short: as §1
[12] = tested on: Mus musculus; assay: Tested for change in body weight from onset to termination at dose of 20 mg/kg; assay type: functional; in short: as §1
[13] = tested on: Mus musculus; assay: Tested for number of animal surviving at least 50 days out of 10 animal treated at dose of 10 mg/kg; assay type: functional; in short: as §2
[14] = tested on: Mus musculus; assay: Tested for number of animal surviving at least 50 days out of 10 animal treated at dose of 20 mg/kg; assay type: functional; in short: as §2
[15] = tested on: Mus musculus; assay: Tested for number of animal surviving at least 50 days out of 10 animal treated at dose of 5 mg/kg; assay type: functional; in short: as §2
[16] = tested on: Mus musculus; assay: Tested for number of animal surviving at least 50 days out of 5 animal treated at dose of 1.25 mg/kg; assay type: functional; in short: as §2
[17] = tested on: Mus musculus; assay: Tested for number of animal surviving at least 50 days out of 5 animal treated at dose of 15 mg/kg; assay type: functional; in short: as §2
[18] = tested on: Mus musculus; assay: Tested for number of animal surviving at least 50 days out of 5 animal treated at dose of 2.5 mg/kg; assay type: functional; in short: as §2
[19] = Tested for inhibition of growth of sarcoma 180 cells in culture; assay type: functional, cell-based; conditions: Mus musculus
In short: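 Sarcoma 180 cells in suspension in Fischer's medium with 10% horse serum and penicillin/streptomycin, seeded at 10^4 cells/mL. Drug added from 10× stocks in 10% Me2SO/PBS, final 1–100 μM. Control cultures contained 1% Me2SO. Triplicate Coulter counts at 24, 48 and 72 h. IC50 read from a plot of inhibition of cell-number increase at 72 h versus concentration.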

[20] = tested on: Mus musculus; assay: Tested for change in body weight of Mice bearing Ehrlich carcinoma from onset to termination at dose of 5 mg/kg; assay type: functional
In short: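 Female CD-1 mice given ip implants of Ehrlich carcinoma (0.1 mL of 10^7 cells/mL). Drug in saline containing 5% ethanol and Tween 80, injected ip once daily for 6 consecutive days from 24 h post-implant. Controls received 0.9% NaCl. % body weight change measured between tumor implantation (day 0) and day 7.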

[21] = tested on: Mus musculus; assay: Tested for change in body weight of Mice bearing […] 755 from onset to termination at dose of 10 mg/kg; assay type: functional
In short: (§3)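 Adenocarcinoma 755 implanted ip (0.1 mL of 10^7 cells/mL) in female AKD2F1 mice. Daily ip dosing for 6 days beginning 24 h after implantation, vehicle 0.9% NaCl/5% ethanol/Tween 80, lower doses by saline dilution. Control mice received saline. Weight difference between day 0 and day 7 taken as % change and used as a toxicity measure.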

[22] = tested on: Mus musculus; assay: Tested for change in body weight of Mice bearing […] 755 from onset to termination at dose of 20 mg/kg; assay type: functional; in short: as §3
[23] = tested on: Mus musculus; assay: Tested for change in body weight of Mice bearing […] 755 from onset to termination at dose of 5 mg/kg; assay type: functional; in short: as §3
[24] = tested on: Mus musculus; assay: Tested for mean survival time of Mice bearing Ehrlich carcinoma not surviving 50 days as a percentage at dose of 10 mg/kg; assay type: functional
In short: (§4)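 Female CD-1 mice, Ehrlich ascites carcinoma, 0.1 mL of 10^7 cells/mL given ip. Drug in 0.9% NaCl with 5% ethanol and trace Tween 80, serially diluted with saline. Dosed ip at 0.5 mL once daily for 6 days from 24 h post-implant; saline controls. T/C is the mean survival of treated mice dying before 50 days as % of controls. Survivors are those alive ≥50 days.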

[25] = tested on: Mus musculus; assay: Tested for mean survival time of Mice bearing Ehrlich carcinoma not surviving 50 days as a percentage at dose of 20 mg/kg; assay type: functional; in short: as §4
[26] = tested on: Mus musculus; assay: Tested for mean survival time of Mice bearing Ehrlich carcinoma not surviving 50 days as a percentage at dose of 5 mg/kg; assay type: functional; in short: as §4
[27] = tested on: Mus musculus; assay: Tested for mean survival time of Mice bearing […] 755 not surviving 50 days as a percentage at dose of 20 mg/kg; assay type: functional
In short: (§5)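 Female AKD2F1 mice, adenocarcinoma 755, 0.1 mL of 10^7 cells/mL given ip. Vehicle 0.9% NaCl/5% ethanol/Tween 80, serially diluted with saline. Dosed ip at 0.5 mL once daily for 6 consecutive days starting 24 h post-implant; saline controls. T/C is the mean survival of non-50-day survivors as % of controls. Survivors are those alive ≥50 days.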

[28] = tested on: Mus musculus; assay: Tested for mean survival time of Mice bearing […] 755 not surviving 50 days as a percentage at dose of 5 mg/kg; assay type: functional; in short: as §5
[29] = tested on: Mus musculus; assay: Tested for Mice bearing […] 755 surviving at least 50 days out of 5 animal treated at dose of 10 mg/kg; assay type: functional; in short: as §5
[30] = tested on: Mus musculus; assay: Tested for Mice bearing […] 755 surviving at least 50 days out of 5 animal treated at dose of 20 mg/kg; assay type: functional; in short: as §5
[31] = tested on: Mus musculus; assay: Tested for Mice bearing […] 755 surviving at least 50 days out of 5 animal treated at dose of 5 mg/kg; assay type: functional; in short: as §5
[32] = tested on: Mus musculus; assay: Tested for number of animal surviving at least 50 days out of 10 animals treated at dose of 2.5 mg/kg; assay type: functional; in short: as §2
[33] = tested on: Mus musculus; assay: Tested for number of animal surviving at least 50 days out of 10 animals treated at dose of 20 mg/kg; assay type: functional; in short: as §2
[34] = tested on: Mus musculus; assay: Tested for number of animal surviving at least 50 days out of 15 animals treated at dose of 15 mg/kg; assay type: functional; in short: as §2
[35] = tested on: Mus musculus; assay: Tested for number of animal surviving at least 50 days out of 30 animals treated at dose of 10 mg/kg; assay type: functional; in short: as §2
[36] = tested on: Mus musculus; assay: Tested for number of animal surviving at least 50 days out of 30 animals treated at dose of 5 mg/kg; assay type: functional; in short: as §2
[37] = tested on: Mus musculus; assay: Tested for Mice bearing Ehrlich carcinoma surviving at least 50 days out of 10 animal treated at dose of 10 mg/kg; assay type: functional; in short: as §4
[38] = tested on: Mus musculus; assay: Tested for Mice bearing Ehrlich carcinoma surviving at least 50 days out of 10 animal treated at dose of 20 mg/kg; assay type: functional; in short: as §4
[39] = tested on: Mus musculus; assay: Tested for Mice bearing Ehrlich carcinoma surviving at least 50 days out of 10 animal treated at dose of 5 mg/kg; assay type: functional; in short: as §4
[40] = tested on: Mus musculus; assay: Tested for mean survival time of Mice bearing […] 755 not surviving 50 days as a percentage at dose of 10 mg/kg; assay type: functional; in short: as §5
[41] = tested on: Mus musculus; assay: Tested for number of animal surviving at least 50 days out of 10 animal treated at dose of mg/kg; assay type: functional; in short: as §2

| SMILES | Activity [1] [%] | Activity [3] [%] | Activity [4] [%] | Mean survival time, treated vs control (T/C) [5] [%] | Activity [6] [%] | Activity [7] [%] | Activity [9] [%] | Activity [10] [%] | Activity [11] [%] | Activity [12] [%] | Survivors [13] | Survivors [14] | Survivors [15] | IC50 [19] [µM] | Activity [20] [%] | Activity [21] [%] | Activity [22] [%] | Activity [23] [%] | Activity [24] [%] | Activity [25] [%] | also measured |
| --- | --- | --- | --- | --- | --- | --- | --- | --- | --- | --- | --- | --- | --- | --- | --- | --- | --- | --- | --- | --- | --- |
| O=Cc1c(C=O)c(O)c2ccccc2c1O | 14 | 90 | 64 | 81 | 76 | 93 | 17 | 0 | 14 | 1 | 0 | 0 | 0 | 66 | – | – | – | – | – | – | Activity [2]: 81%; Activity [8]: 16%; Survivors [16]: 0; Survivors [17]: 1; Survivors [18]: 0 |
| Cc1c(C)c(O)c(C)c(C)c1O [DUROHYDROQUINONE] | – | – | – | – | – | – | – | – | – | – | – | – | – | 12 | – | – | – | – | – | – | – |
| COc1c(C)c(C)c(O)c(C=O)c1C=O | – | – | – | – | – | – | – | – | – | – | – | – | – | 37 | – | – | – | – | – | – | – |
| Cc1c(C)c(O)c(C=O)c(C=O)c1O | 6 | 195 | 148 | 128 | 91 | 182 | 1 | -3 | 23 | -4 | – | – | – | 26 | 21 | -13 | -11 | -2 | 125 | 127 | Activity [26]: 120%; Activity [27]: 138%; Activity [28]: 27%; Survivors [29]: 5; Survivors [30]: 2; Survivors [31]: 4; Survivors [32]: 0; Survivors [33]: 0; Survivors [34]: 0; Survivors [35]: 3; Survivors [36]: 3; Survivors [37]: 2; Survivors [38]: 3; Survivors [39]: 0 |
| CC(=O)Oc1c(C)c(C)c(OC(C)=O)c2c1C(OC(C)=O)OC2OC(C)=O (stereo unspecified) | 5 | 149 | – | – | 109 | 109 | – | – | – | – | – | 0 | 0 | < 25 | 4 | -15 | -14 | -7 | 195 | 222 | Activity [26]: 168%; Activity [40]: 16%; Activity [27]: 38%; Activity [28]: 59%; Activity ([9]; 10 mg/kg): -6% and -4%; Survivors [29]: 4; Survivors [30]: 1; Survivors [31]: 3; Survivors [41]: 0; Survivors [38]: 3; Survivors [39]: 2 |
| COc1c(C)c(C)c(OC)c(C=O)c1C=O | 15 | 96 | – | – | 103 | 81 | 15 | – | – | 11 | 0 | 0 | 0 | 97 | – | – | – | – | – | – | – |

From ChEMBL document CHEMBL1121449, “Synthesis and antineoplastic activity of hydroquinone dialdehydes” (J Med Chem, 1980)
